# Data as given in ChEMBL document CHEMBL1126849, “Synthesis of A-ring fluorinated derivatives of (17 alpha,20E/Z)-[125I]iodovinylestradiols: effect on receptor binding and receptor-mediated target tissue uptake” (J Med Chem, 1993).
# Tests used:
# [1] = tested on: Rattus norvegicus; test: Biodistribution in liver of immature female rat after 5 hour administration of 3 micro Ci (111 kBq) in the absence of 60 microg estradiol; type: ADME, organism-based; details: in vivo
# In short: (§1)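 Immature female Long Evans rats (21–24 days, 45–70 g), unanesthetized in retention cages, given 3 µCi (111 kBq) 125I-labeled steroid i.v. via lateral tail vein. Vehicle was ethanol diluted in saline containing 1% Tween-80, giving 9% ethanol final. The blocking group received 60 µg unlabeled estradiol co-injected. Rats were killed under ether by axillary bleeding, and tissues were KCl-washed and gamma-counted. Data are %ID/g, mean ± SE, n=3–5.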
# [2] = tested on: Rattus norvegicus; test: Biodistribution in blood of immature female rat after 1 hr administration of 3 micro Ci (111 kBq) in the absence of 60 microg estradiol; type: ADME, organism-based; details: in vivo; in short: as §1
# [3] = tested on: Rattus norvegicus; test: Biodistribution in thyroid of immature female rat after 12 hour administration of 3 micro Ci (111 kBq) in the absence of 60 microg estradiol; type: ADME, organism-based, Thyroid gland; details: in vivo
# In short: (§2)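 Immature female Long Evans rats (21–24 days, 45–70 g), three to five per group, given 125I-labeled steroid (3 μCi, 111 kBq) by lateral tail vein without anesthesia. Vehicle: ethanol diluted in saline with 1% Tween-80, final ethanol 9%, 0.22 μm filtered. +E2 groups received 60 μg unlabeled estradiol co-injected. Killed under ether at set times; tissues KCl-washed, blotted, weighed, gamma counted; %ID/g, mean with SE.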
# [4] = tested on: Rattus norvegicus; test: Biodistribution in uterus / spleen, muscle, lungs of immature female rat after 12 hour administration of 3 micro Ci (111 kBq) in the absence of 60 microg estradiol; type: ADME, organism-based; details: in vivo
# In short: (§3)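 Immature female Long Evans rats (21–24 days, 45–70 g), 3–5 per group, unanesthetized in retention cages, given 3 μCi (111 kBq) 125I-labeled steroid by lateral tail vein. Vehicle: ethanol diluted with saline containing 1% Tween-80, final ethanol 9%. +E2 group co-injected 60 μg unlabeled estradiol (1 h only). Killed under ether; tissues KCl-washed, weighed, gamma-counted. Output: %ID/g (mean, SE) and uterus to blood or nontarget (muscle, spleen, lungs) ratios.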
# [5] = tested on: Rattus norvegicus; test: Biodistribution in spleen of immature female rat after 3 hour administration of 3 micro Ci (111 kBq) in the absence of 60 microg estradiol; type: ADME, organism-based; details: in vivo; in short: as §2
# [6] = tested on: Rattus norvegicus; test: Biodistribution in fat of immature female rat after 12 hour administration of 3 micro Ci (111 kBq) in the absence of 60 microg estradiol; type: ADME, organism-based, Adipose tissue; details: in vivo; in short: as §1
# [7] = tested on: Rattus norvegicus; test: Biodistribution in kidney of immature female rat after 3 hour administration of 3 micro Ci (111 kBq) in the absence of 60 microg estradiol; type: ADME, organism-based; details: in vivo; in short: as §1
# [8] = tested on: Rattus norvegicus; test: Biodistribution in uterus / blood of immature female rat after 3 hour administration of 3 micro Ci (111 kBq) in the absence of 60 microg estradiol; type: ADME, organism-based; details: in vivo
# In short: (§4)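 Same in vivo procedure: immature female Long Evans rats (21–24 days), three to five per group, 3 μCi (111 kBq) tracer i.v. via tail vein in 9% ethanol/saline/1% Tween-80, ± 60 μg estradiol co-injected at 1 h. Uterus %ID/g (gamma counting) divided by blood, or by nontarget organ (muscle, spleen, lungs), %ID/g to give ratios.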
# [9] = tested on: Rattus norvegicus; test: Biodistribution in muscle of immature female rat after 12 hour administration of 3 micro Ci (111 kBq) in the absence of 60 microg estradiol; type: ADME, organism-based, Muscle tissue; details: in vivo; in short: as §2
# [10] = tested on: Rattus norvegicus; test: Biodistribution in uterus / spleen, muscle, lungs of immature female rat after 1 hr administration of 3 micro Ci (111 kBq) in the absence of 60 microg estradiol; type: ADME, organism-based; details: in vivo; in short: as §4
# [11] = tested on: Rattus norvegicus; test: Biodistribution in kidney of immature female rat after 1 hr administration of 3 micro Ci (111 kBq) in the presence of (+E2); type: ADME, organism-based; details: in vivo; in short: as §1
# [12] = tested on: Rattus norvegicus; test: Biodistribution in fat of immature female rat after 3 hour administration of 3 micro Ci (111 kBq) in the absence of 60 microg estradiol; type: ADME, organism-based, Adipose tissue; details: in vivo; in short: as §1
# [13] = tested on: Rattus norvegicus; test: Biodistribution in uterus / blood of immature female rat after 12 hour administration of 3 micro Ci (111 kBq) in the absence of 60 microg estradiol; type: ADME, organism-based; details: in vivo; in short: as §4
# [14] = tested on: Rattus norvegicus; test: Biodistribution in fat of immature female rat after 1 hr administration of 3 micro Ci (111 kBq) in the absence of 60 microg estradiol; type: ADME, organism-based, Adipose tissue; details: in vivo; in short: as §1
# [15] = tested on: Rattus norvegicus; test: Biodistribution in uterus of immature female rat after 12 hour administration of 3 micro Ci (111 kBq) in the absence of 60 microg estradiol; type: ADME, organism-based; details: in vivo; in short: as §3
# [16] = tested on: Rattus norvegicus; test: Biodistribution in muscle of immature female rat after 5 hour administration of 3 micro Ci (111 kBq) in the absence of 60 microg estradiol; type: ADME, organism-based, Muscle tissue; details: in vivo; in short: as §2
# [17] = tested on: Rattus norvegicus; test: Biodistribution in muscle of immature female rat after 1 hr administration of 3 micro Ci (111 kBq) in the absence of 60 microg estradiol; type: ADME, organism-based, Muscle tissue; details: in vivo; in short: as §2
# [18] = target: Estrogen receptor (Mus musculus) (UniProt O08537+P19785); test: Relative binding affinity (RBA) against murine cytoplasmic estrogen receptor incubated at 0-4 degree Celsius for 18 hours; type: protein assay
# Chain of Estrogen receptor (Mus musculus) (O08537 whole entry, looked up): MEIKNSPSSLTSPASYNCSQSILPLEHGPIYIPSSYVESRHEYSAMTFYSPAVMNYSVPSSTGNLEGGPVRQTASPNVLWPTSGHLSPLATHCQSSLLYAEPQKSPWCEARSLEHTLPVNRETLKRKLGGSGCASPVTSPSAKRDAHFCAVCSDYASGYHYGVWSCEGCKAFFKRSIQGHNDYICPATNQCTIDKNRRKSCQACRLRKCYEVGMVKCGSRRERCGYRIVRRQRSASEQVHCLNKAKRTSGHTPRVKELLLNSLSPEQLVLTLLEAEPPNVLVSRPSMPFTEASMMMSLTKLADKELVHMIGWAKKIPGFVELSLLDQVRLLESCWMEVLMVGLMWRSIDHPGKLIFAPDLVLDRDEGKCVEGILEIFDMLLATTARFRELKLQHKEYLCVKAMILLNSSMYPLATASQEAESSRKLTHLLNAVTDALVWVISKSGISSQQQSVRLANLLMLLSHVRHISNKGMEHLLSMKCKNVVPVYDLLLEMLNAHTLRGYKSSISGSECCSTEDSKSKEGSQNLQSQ
# Chain of Estrogen receptor (Mus musculus) (P19785 whole entry, looked up): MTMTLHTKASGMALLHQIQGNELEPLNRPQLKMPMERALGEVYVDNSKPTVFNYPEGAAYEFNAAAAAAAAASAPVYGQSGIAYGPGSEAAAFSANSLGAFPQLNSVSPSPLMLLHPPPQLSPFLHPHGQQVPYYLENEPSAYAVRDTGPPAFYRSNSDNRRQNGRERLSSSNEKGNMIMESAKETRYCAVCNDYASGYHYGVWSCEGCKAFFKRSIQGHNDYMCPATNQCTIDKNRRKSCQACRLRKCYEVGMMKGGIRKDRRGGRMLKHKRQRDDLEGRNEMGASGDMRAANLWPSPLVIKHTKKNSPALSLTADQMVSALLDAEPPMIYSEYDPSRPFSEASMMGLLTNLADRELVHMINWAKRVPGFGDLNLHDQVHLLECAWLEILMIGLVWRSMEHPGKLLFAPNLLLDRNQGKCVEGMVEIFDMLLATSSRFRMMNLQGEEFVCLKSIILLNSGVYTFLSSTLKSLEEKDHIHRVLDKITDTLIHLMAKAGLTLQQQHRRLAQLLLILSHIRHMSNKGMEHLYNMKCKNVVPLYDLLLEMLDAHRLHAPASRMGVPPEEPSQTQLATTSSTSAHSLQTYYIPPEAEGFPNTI
# In short: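 Competitive binding on murine uterine cytoplasmic extract with 20 nM [3H]estradiol and competitor steroids at 2 nM–20 μM, incubated 18 h at 0–4 °C. RBA = 100 × ratio of […] concentration giving 50% competition for specific binding. Mean of three experiments with SD.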
# [19] = tested on: Rattus norvegicus; test: Biodistribution in liver of immature female rat after 3 hour administration of 3 micro Ci (111 kBq) in the absence of 60 microg estradiol; type: ADME, organism-based; details: in vivo; in short: as §1
# [20] = tested on: Rattus norvegicus; test: Biodistribution in blood of immature female rat after 3 hour administration of 3 micro Ci (111 kBq) in the absence of 60 microg estradiol; type: ADME, organism-based; details: in vivo; in short: as §1
# [21] = tested on: Rattus norvegicus; test: Biodistribution in muscle of immature female rat after 1 hr administration of 3 micro Ci (111 kBq) in the presence of (+E2); type: ADME, organism-based, Muscle tissue; details: in vivo; in short: as §2
# [22] = tested on: Rattus norvegicus; test: Biodistribution in lungs of immature female rat after 1 hr administration of 3 micro Ci (111 kBq) in the presence of (+E2); type: ADME, organism-based, Lung; details: in vivo; in short: as §1
# [23] = tested on: Rattus norvegicus; test: Biodistribution in liver of immature female rat after 1 hr administration of 3 micro Ci (111 kBq) in the absence of 60 microg estradiol; type: ADME, organism-based; details: in vivo; in short: as §1
# [24] = tested on: Rattus norvegicus; test: Biodistribution in lungs of immature female rat after 1 hr administration of 3 micro Ci (111 kBq) in the absence of 60 microg estradiol; type: ADME, organism-based, Lung; details: in vivo; in short: as §1
# [25] = tested on: Rattus norvegicus; test: Biodistribution in lungs of immature female rat after 5 hour administration of 3 micro Ci (111 kBq) in the absence of 60 microg estradiol; type: ADME, organism-based, Lung; details: in vivo; in short: as §2
# [26] = tested on: Rattus norvegicus; test: Biodistribution in thyroid of immature female rat after 1 hr administration of 3 micro Ci (111 kBq) in the absence of 60 microg estradiol; type: ADME, organism-based, Thyroid gland; details: in vivo; in short: as §2
# [27] = tested on: Rattus norvegicus; test: Biodistribution in lungs of immature female rat after 12 hour administration of 3 micro Ci (111 kBq) in the absence of 60 microg estradiol; type: ADME, organism-based, Lung; details: in vivo; in short: as §2
# [28] = tested on: Rattus norvegicus; test: Biodistribution in fat of immature female rat after 1 hr administration of 3 micro Ci (111 kBq) in the presence of (+E2); type: ADME, organism-based, Adipose tissue; details: in vivo; in short: as §1
# [29] = tested on: Rattus norvegicus; test: Biodistribution in kidney of immature female rat after 1 hr administration of 3 micro Ci (111 kBq) in the absence of 60 microg estradiol; type: ADME, organism-based; details: in vivo; in short: as §1
# [30] = tested on: Rattus norvegicus; test: Biodistribution in uterus / spleen, muscle, lungs of immature female rat after 5 hour administration of 3 micro Ci (111 kBq) in the absence of 60 microg estradiol; type: ADME, organism-based; details: in vivo; in short: as §3
SMILES,ID/g [1] [%],ID/g [2] [%],ID/g [3] [%],ID/g [5] [%],ID/g [6] [%],ID/g [7] [%],uterus to blood %ID/g ratio (unitless) [8] [%],ID/g [9] [%],ID/g [11] [%],ID/g [12] [%],ID/g [14] [%],ID/g [15] [%],ID/g [16] [%],ID/g [17] [%],RBA [18],ID/g [20] [%],ID/g [21] [%],ID/g [22] [%],ID/g [23] [%],ID/g [24] [%],further results
C[C@@H]1Cc2cc(O)c(F)cc2[C@H]2CC[C@@]3(C)[C@@H](CC[C@@]3(O)/C=C/I)[C@H]12,1.38,0.29,446,0.43,0.92,0.29,4.11,0.17,0.49,1.36,1.5,0.35,0.21,0.61,12.1,0.2,0.31,0.53,2.29,0.54,uterus to nontarget tissue ratio [4]: 2.55%; uterus-to-nontarget tissue uptake ratio [10]: 3.3%; Uterus-to-blood radioactivity ratio (dimensionless) [13]: 2.99%; ID/g [19]: 1.53%; ID/g [25]: 0.22%; ID/g [26]: 78%; ID/g [27]: 0.12%; ID/g [28]: 1.48%; ID/g [29]: 0.63%; uterus to nontarget tissue ratio [30]: 3.61%
C[C@@H]1Cc2c(ccc(O)c2F)[C@H]2CC[C@@]3(C)[C@@H](CC[C@@]3(O)/C=C/I)[C@H]12,3.6,0.38,217,0.91,1.67,0.95,17.28,0.16,1.82,4,0.03,3.02,0.56,0.75,36.4,0.32,0.97,1.86,4.36,1.47,uterus to nontarget tissue ratio [4]: 15.57%; uterus-to-nontarget tissue uptake ratio [10]: 5.03%; Uterus-to-blood radioactivity ratio (dimensionless) [13]: 17.87%; ID/g [19]: 3.44%; ID/g [25]: 0.77%; ID/g [26]: 61%; ID/g [27]: 0.23%; ID/g [28]: 5.65%; ID/g [29]: 1.41%; uterus to nontarget tissue ratio [30]: 9.38%
CO[C@H]1C[C@@]2(C)[C@@H](CC[C@@]2(O)/C=C\I)[C@@H]2CCc3c(ccc(O)c3F)[C@H]21,1.42,0.66,4651,0.72,0.47,1.08,13.35,0.27,1.36,1.13,1.43,8.31,0.4,0.66,37.9,0.56,0.77,0.95,2,0.84,uterus to nontarget tissue ratio [4]: 19.35%; uterus-to-nontarget tissue uptake ratio [10]: 7.3%; Uterus-to-blood radioactivity ratio (dimensionless) [13]: 34.58%; ID/g [19]: 1.21%; ID/g [25]: 0.51%; ID/g [26]: 551%; ID/g [27]: 0.37%; ID/g [28]: 1.82%; ID/g [29]: 1.64%; uterus to nontarget tissue ratio [30]: 21.03%
C[C@]12CC[C@@H]3c4ccc(O)c(F)c4CC[C@H]3[C@@H]1CC[C@@]2(O)/C=C\I,1.64,0.71,488,0.48,0.75,0.82,17.08,0.37,0.85,1.96,4.3,6.02,0.38,1.26,66.9,0.48,0.51,1.14,3.49,1.89,uterus to nontarget tissue ratio [4]: 31.56%; uterus-to-nontarget tissue uptake ratio [10]: 8.31%; Uterus-to-blood radioactivity ratio (dimensionless) [13]: 27.32%; ID/g [19]: 1.95%; ID/g [25]: 0.56%; ID/g [26]: 42.2%; ID/g [27]: 0.8%; ID/g [28]: 3.41%; ID/g [29]: 1.87%; uterus to nontarget tissue ratio [30]: 28.59%
C[C@]12CC[C@@H]3c4cc(F)c(O)cc4CC[C@H]3[C@@H]1CC[C@@]2(O)/C=C/I,2.12,0.53,163,0.32,0.41,0.47,1.4,0.03,0.66,3.17,3.45,0.08,0.28,0.73,6.2,0.42,0.54,0.93,3.95,1,ID/g [25]: 0.54%; ID/g [26]: 27%; ID/g [27]: 0.1%; ID/g [28]: 2.93%; ID/g [29]: 0.87%
CO[C@H]1C[C@@]2(C)[C@@H](CC[C@@]2(O)/C=C\I)[C@@H]2CCc3cc(O)c(F)cc3[C@H]21,–,–,–,–,–,–,–,–,–,–,–,–,–,–,27.9,–,–,–,–,–,–
CO[C@H]1C[C@@]2(C)[C@@H](CC[C@@]2(O)/C=C/I)[C@@H]2CCc3c(ccc(O)c3F)[C@H]21,–,–,–,–,–,–,–,–,–,–,–,–,–,–,27.7,–,–,–,–,–,–
